Article PMC7218746 (Biomacromolecules, 2020)
Ends that are not written are not given here.

How the values were obtained:
[1] = test system: Metalloprotease (type IV) collagenase from C. histolyticume; assay: Kinetics of Pep-NC cleavage by collagenase; assay type: in vitro ADME; conditions: GPC; for change of molecular weight after incubation with collagenase: collagenase 30 units·mL–1, 24 h
Outline: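 Polymer at 5 mg·mL–1 in PBS pH 7.4 with 0.9 mM CaCl2 and 0.02% NaN3, held 3 h at 4 °C, then 37 °C. l-Pep-NC incubated with or without type IV collagenase (0.5 units·mL–1); d-Pep-NC with 30 units·mL–1 for 24 h. Timed l-Pep-NC aliquots quenched 1 h with 0.1 M EDTA, dialysed, lyophilised. Mn by GPC (DMF/10 mM LiCl, 65 °C, RI detection, PEG standards).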

[2] = Determination of cloud points of polymers; assay type: physicochemical; conditions: in PBS; refers to Table 1
Dynamic light scattering = assay type: physicochemical; conditions: DLS, 1 mg·mL–1 in PBS pH 7.4, 37 °C, 173° angle; micelles as prepared
[3] = 37 °C, 5 mg·mL–1 polymer in PBS pH 7.4 with 0.9 mM CaCl2

| Sequence | change of molecular weight after incubation with collagenase [1, 3] | change of molecular weight in the absence of the enzyme ([1]; 24 h, 37 °C, PBS pH 7.4) | time for cleavage of the peptide block ([1]; collagenase 0.5 units·mL–1, 37 °C, 5 mg·mL–1 polymer in PBS pH 7.4 with 0.9 mM CaCl2) [min] | LCST [2] [°C] | Z-average diameter (Dynamic light scattering) [nm] |
| --- | --- | --- | --- | --- | --- |
| KGPQGIFGQK [D-Pep-NC, (NIPAM-co-HPMA-Cys)-PEG-D-Peptide-PEG-P(NIPAM-co-HPMA-Cys)] | did not change | – | – | – | – |
| KGPQGIFGQK [L-Pep-NC, P(NIPAM-co-HPMA-Cys)-PEG-peptide-PEG-P(NIPAM-co-HPMA-Cys)] | reduced to half its original molecular weight | No change in the molecular weight | 160 | – | – |
| KGPQGIFGQK [Pep-NC, P(NIPAM-co-HPMA-Cys)-PEG-peptide-PEG-P(NIPAM-co-HPMA-Cys)] | – | – | – | ~31 | 87 ± 1 |
